Twelve molecules from ChEMBL document CHEMBL5154915 (J Med Chem, 2022) can be followed below.

The species entered for series [1] is Cavia porcellus. Briefly: Activation of SERCA2a activity in guinea pig heart sarcoplasmic reticulum microsomal fraction assessed as increase in SERCA2a-Ca2+ affinity by measuring Kd of calcium at 100 nM preincubated for 5 mins followed by addition of 32-P-ATP measured after 15 mins relative to control. Format: subcellular. As to conditions: time 20.0 min. The essentials: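 Cardiac SR microsomes were prepared from healthy guinea pig hearts and contain SERCA2a plus PLN. Compounds were tested at 10 and 100 nM. KdCa and Vmax were derived by curve fitting. N = 4–11; one-way RM ANOVA with Tukey or paired t-test.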

The species entered for series [2] is Cavia porcellus. Briefly: Activation of SERCA2a activity in guinea pig heart sarcoplasmic reticulum microsomal fraction assessed as increase in SERCA2a-Ca2+ affinity by measuring Kd of calcium at 10 to 100 nM preincubated for 5 mins followed by addition of 32-P-ATP measured after 15 mins. Type of series: subcellular. As to conditions: filed as activator, dose 10-100 nM, time 20.0 min. The gist of the method: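 Cardiac SR microsomes were prepared from healthy guinea pig hearts and contain SERCA2a plus PLN. Compounds were tested at 10 and 100 nM. ATPase was measured as 32P-ATP release at 37 °C, taking the cyclopiazonic acid (10 μM)-sensitive part, across Ca2+ 100–1500 nM. KdCa and Vmax were derived by curve fitting. N = 4–11; one-way RM ANOVA with Tukey or paired t-test.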

A further series deals with Na+/K+ ATPase alpha 1 (Canis lupus familiaris, UniProt P50997). Briefly: Inhibition of Beagle dog kidney NA+/K+ ATPase alpha 1 by measuring 32P-ATP hydrolysis at 0.0001 M preincubated for 10 mins followed by addition of 32P-ATP measured after 15 mins. Format: toxicity. The conditions noted are these: dog kidney Na+/K+ ATPase alpha 1, probe 32P-ATP, time 25 min. The essentials: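 Na+/K+ ATPase-α1 was purified from dog kidney (specific activity 14 μmol/min/mg protein). Compounds were tested from 10–9 to 10–4 M. Activity is the ouabain (1 mM)-sensitive part of total 32P-ATP release at 37 °C. N = 2.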

Series [3] is described as follows: Acute toxicity in po dosed Albino Swiss CD-1 mouse assessed as lethal dose after 24 hrs. Format: organism-based. The conditions noted are these: in vivo. The essentials: (§1)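 Male Albino Swiss CD-1 mice received compound in saline. Intravenous doses were 100, 200, 250, 275 and 300 mg/kg (1–4 mice per group). Oral doses were 100, 200, 400, 600 and 800 mg/kg (4 per group). Vehicle-only controls were included.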

Series [4] is described as follows: Acute toxicity in iv dosed Albino Swiss CD-1 mouse assessed as lethal dose after 24 hrs. Format: organism-based. The conditions noted are these: in vivo. The essentials: as §1
Series [5] is filed under the species Cavia porcellus. Briefly: Activation of SERCA1 activity in guinea pig skeletal muscle microsome from hind leg assessed as increase in SERCA1-Ca2+ affinity by measuring Kd of calcium at 30 to 1000 nM preincubated for 5 mins followed by addition of 32-P-ATP measured after 15 mins in presence of PLN (1-12) relative to control. Type of series: microsomes. As to conditions: dose 30-1000 nM, time 20.0 min.

Series [6] is filed under the species Cavia porcellus. As to the kind of experiment: Activation of SERCA1 activity in guinea pig skeletal muscle microsome from hind leg assessed as increase in SERCA1-Ca2+ affinity by measuring reversal of PLN (1-12)-induced shift in dissociation of calcium. Format: microsomes. As to conditions: filed as activator, dose 30-1000 nM, DDE = dose-dependent effect.
For series [7], the system named is Rattus norvegicus. As to the kind of experiment: Hemodynamic activity in STZ-induced diabetic cardiomyopathy Sprague-Dawley rat model assessed as transmitral doppler flow index by measuring increasing in E and A waves at 0.2 mg/kg/min, iv for 15 to 30 mins measured after 10 mins of treatment by tissue doppler imaging method. Format: functional, organism-based. As to conditions: time lower […], time upper 40.0 min. The gist of the method: (§2)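 Male Sprague Dawley rats (150–175 g) were made diabetic with STZ 50 mg/kg i.v. in citrate buffer; fasting glycaemia >290 mg/dL at 1 week qualified. They were studied 8 weeks after STZ under urethane 1.25 g/kg i.p. Transthoracic echo with pulsed Doppler and TDI was taken before, at 15 and 30 min during i.v. infusion at 0.2 mg/kg/min, and 10 min after stopping. N = 13; one-way RM ANOVA.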

Series [8] is described as follows: Inhibition of NA+/K+ ATPase activity in STZ-induced diabetic rat left ventricular myocytes assessed as inhibition of NA+/K+ ATPase current at 20 to 100 uM for 30 min. Type of series: toxicity, cell-based. The conditions noted are these: ventricular myocyte, 0.5 h, dose 20-100 µM.
A short description of series [9]: Acute toxicity in Albino Swiss CD-1 mouse assessed as prostration at 100 to 800 mg/kg, po or 100 to 300 mg/kg, iv after 24 hrs. Type of series: organism-based. The conditions noted are these: in vivo, dose 100-800 mg/kg. The gist of the method:
as §1

A short description of series [10]: Acute toxicity in Albino Swiss CD-1 mouse assessed as convulsions at 100 to 800 mg/kg, po or 100 to 300 mg/kg, iv after 24 hrs. Type of series: organism-based. As to conditions: in vivo, dose 100-800 mg/kg. The gist of the method:
as §1

Series [11] has as its system Rattus norvegicus. Briefly: Hemodynamic activity in STZ-induced diabetic cardiomyopathy Sprague-Dawley rat model assessed as transmitral doppler flow index by measuring increase in protodiastolic TDI relaxation velocity at 0.2 mg/kg/min, iv for 15 to 30 mins measured after 10 mins of treatment by tissue doppler imaging method. The conditions noted are these: time lower […], time upper 40.0 min. Type of series: functional, organism-based. The gist of the method: as §2

Series [12] has as its system Rattus norvegicus. Briefly: Hemodynamic activity in STZ-induced diabetic cardiomyopathy Sprague-Dawley rat model assessed as effect on systolic TDI velocity at 0.2 mg/kg/min, iv for 15 to 30 mins measured after 10 mins of treatment by tissue doppler imaging method. As to conditions: time lower […], time upper 40.0 min. Type of series: functional, organism-based. The gist of the method: as §2

For series [13], the system named is Rattus norvegicus. Briefly: Hemodynamic activity in STZ-induced diabetic cardiomyopathy Sprague-Dawley rat model assessed as effect on left ventricular end-systolic diameter at 0.2 mg/kg/min, iv for 15 to 30 mins measured after 10 mins of treatment by tissue doppler imaging method. Format: functional, organism-based. The conditions noted are these: time lower […], time upper 40.0 min. The essentials:
as §2

Series [14] has as its system Rattus norvegicus. As to the kind of experiment: Hemodynamic activity in STZ-induced diabetic cardiomyopathy Sprague-Dawley rat model assessed as transmitral doppler flow index by measuring shortening in DT wave at 0.2 mg/kg/min, iv for 15 to 30 mins measured after 10 mins of treatment by tissue doppler imaging method. Format: functional, organism-based. As to conditions: time lower […], time upper 40.0 min. The gist of the method: as §2

The test system of series [15] is Rattus norvegicus. Briefly: Hemodynamic activity in STZ-induced diabetic cardiomyopathy Sprague-Dawley rat model assessed as effect on systolic index by measuring fractional shortening at 0.2 mg/kg/min, iv for 15 to 30 mins measured after 10 mins of treatment by tissue doppler imaging method. Type of series: functional, organism-based. The conditions noted are these: time lower […], time upper 40.0 min. The essentials: as §2

Series [16] deals with Rattus norvegicus. As to the kind of experiment: Hemodynamic activity in STZ-induced diabetic cardiomyopathy Sprague-Dawley rat model assessed as effect on heart rate at 0.2 mg/kg/min, iv for 15 to 30 mins measured after 10 mins of treatment by tissue doppler imaging method. Type of series: functional, organism-based. As to conditions: time lower […], time upper 40.0 min. The essentials: as §2

Series [17] concerns Rattus norvegicus. As to the kind of experiment: Hemodynamic activity in STZ-induced diabetic cardiomyopathy Sprague-Dawley rat model assessed as transmitral doppler flow index by measuring increase in telediastolic TDI relaxation velocity at 0.2 mg/kg/min, iv for 15 to 30 mins measured after 10 mins of treatment by tissue doppler imaging method. Format: functional, organism-based. The conditions noted are these: time lower […], time upper 40.0 min. The essentials:
as §2

Series [18] deals with Rattus norvegicus. As to the kind of experiment: Hemodynamic activity in STZ-induced diabetic cardiomyopathy Sprague-Dawley rat model assessed as increased cardiac output at 0.2 mg/kg/min, iv for 15 to 30 mins measured after 10 mins of treatment by tissue doppler imaging method. Format: functional, organism-based. As to conditions: time lower […], time upper 40.0 min. The gist of the method: as §2

A short description of series [19]: Acute toxicity in Albino Swiss CD-1 mouse assessed as gasping at 100 to 800 mg/kg, po or 100 to 300 mg/kg, iv after 24 hrs. Type of series: organism-based. The conditions noted are these: in vivo, dose 100-800 mg/kg. The essentials:
as §1

The structures appear in SMILES notation. The source made the active and inactive calls. No cut-off for these calls is given here.

As to `CCOC(=O)CCCCC[C@H]1CC[C@@]2(C)[C@H](C1)[C@@H](O)C[C@@H]1[C@@H]2CC[C@]2(C)C(=O)CC[C@@H]12`, the Activity in the series listed under Cavia porcellus [1] is -26%. Also, the result in the series listed under Cavia porcellus [2] was Active.

Take `C[C@]12CC/C(=C\CCC(=O)O)C[C@@H]1[C@@H](O)C[C@@H]1[C@@H]2CC[C@]2(C)C(=O)CC[C@@H]12`: the Activity in the series listed under Cavia porcellus [1] is -26%. Further, the result in the series filed under Cavia porcellus [2] was Active.

A word on the inhibition: it is the relative decrease from the control value, in per cent. For the molecule `C[C@]12CC[C@H](CC(=O)O)C[C@@H]1[C@H](O)C[C@@H]1[C@@H]2CC[C@]2(C)C(=O)CC[C@@H]12`, the inhibition at […], 100 µM against Na+/K+ ATPase alpha 1 was -55%.

What is called LD50 is the dose expected to kill half of the subjects tested. As to `C[C@]12CCC(=NOCCN)C[C@@H]1C(=O)C[C@@H]1[C@@H]2CC[C@]2(C)C(=O)CC[C@@H]12` (mixture of isomers), the LD50 at 24 h in [3] was found to be 200 mg/kg.

As for `C[C@]12CC[C@H](CCCCCC(=O)O)C[C@@H]1[C@@H](O)C[C@@H]1[C@@H]2CC[C@]2(C)C(=O)CC[C@@H]12`, the Activity in the series listed under Cavia porcellus [1] is -26%. In the series listed under Cavia porcellus [2], the outcome was Active.

With `C[C@]12CC/C(=C\CCC(=O)O)C[C@@H]1[C@H](O)C[C@@H]1[C@@H]2CC[C@]2(C)C(=O)CC[C@@H]12`, the inhibition at […], 100 µM at Na+/K+ ATPase alpha 1 was -62%.

For the molecule `C[C@]12CC/C(=N\OCC(=O)O)C[C@@H]1[C@H](O)C[C@@H]1[C@@H]2CC[C@]2(C)C(=O)CC[C@@H]12`, the LD50 at 24 h in series [4] is above 250 mg/kg.

Turning to `C[C@]12CC[C@H](CC(=O)O)C[C@@H]1[C@@H](O)C[C@@H]1[C@@H]2CC[C@]2(C)C(=O)CC[C@@H]12`, the Activity is 23% in the series filed under Cavia porcellus [5], “Dde” in the series listed under Cavia porcellus [6] and -26% in the series listed under Cavia porcellus [1]. In addition, the result in the series filed under Cavia porcellus [2] was Active.

Regarding `C[C@]12CC[C@H](CCCC(=O)O)C[C@@H]1[C@@H](O)C[C@@H]1[C@@H]2CC[C@]2(C)C(=O)CC[C@@H]12`, the outcome with Rattus norvegicus [7], in the series on Rattus norvegicus [11], with Rattus norvegicus [12], with Rattus norvegicus [13], with Rattus norvegicus [14] and in the series on Rattus norvegicus [15] was Active. Besides, the result in the series on Rattus norvegicus [16], in the series listed under Cavia porcellus [2], in the series with Rattus norvegicus [17] and in the series with Rattus norvegicus [18] was Active. For the same molecule, the “inhibition (INH)” value in [8] is listed as “Active”. Also, the Activity in the series listed under Cavia porcellus [5] was 23%; in the series listed under Cavia porcellus [6], “Dde”; in [9] it was “Non-Toxic”; in series [10], “Non-Toxic”; in series [19], “Non-Toxic”.

Regarding `CCOC(=O)CCC[C@H]1CC[C@@]2(C)[C@H](C1)[C@@H](O)C[C@@H]1[C@@H]2CC[C@]2(C)C(=O)CC[C@@H]12`, in the series listed under Cavia porcellus [1], the Activity was -26%. Further, the outcome in the series filed under Cavia porcellus [2] was Active.

Regarding `CCOC(=O)C[C@H]1CC[C@@]2(C)[C@H](C1)[C@@H](O)C[C@@H]1[C@@H]2CC[C@]2(C)C(=O)CC[C@@H]12`, the result in the series listed under Cavia porcellus [2] was Active.

As to `C[C@]12CC[C@H](CCCC(=O)O)C[C@@H]1[C@H](O)C[C@@H]1[C@@H]2CC[C@]2(C)C(=O)CC[C@@H]12`, in the series filed under Cavia porcellus [2], the result was Active.
